Active and inactive are the calls of the source. No cut-off for these calls is given here.
Legend:
[1] = target: Hepatocyte growth factor receptor (Homo sapiens) (UniProt P08581); experiment: Inhibition of MET (unknown origin) assessed as remaining activity at 1 uM by Kinome scan method relative to control
[2] = target: Mast/stem cell growth factor receptor Kit (Homo sapiens) (UniProt P10721); experiment: Inhibition of KIT-autoinhibited (unknown origin) assessed as remaining activity at 1 uM by Kinome scan method relative to control
[3] = target: Serine/threonine-protein kinase SBK1 (Homo sapiens) (UniProt Q52WX2); experiment: Inhibition of SBK1 (unknown origin) assessed as remaining activity at 1 uM by Kinome scan method relative to control
[4] = target: Tyrosine-protein kinase ABL1 (Homo sapiens) (UniProt P00519); experiment: Inhibition of ABL1 (unknown origin) assessed as remaining activity at 1 uM by Kinome scan method relative to control
In short: (§1)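 Active-site-dependent competition-binding (KINOMEscan) panel of 468 kinases, test compound at 1 μM (from a 10 mM DMSO stock). Read-out is ctrl% = (test signal − positive control signal)/(negative control signal − positive control signal) × 100. DMSO is the negative control (100%) and a control compound is the positive control (0%). Lower ctrl% means tighter binding.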

[5] = system: Leucine-rich repeat serine/threonine-protein kinase 2 (Homo sapiens), Q5S007 [G2019S]; experiment: Inhibition of LRRK2 G2019S mutant (unknown origin) assessed as remaining activity at 1 uM by Kinome scan method relative to control
[6] = target: Uncharacterized serine/threonine-protein kinase SBK3 (Homo sapiens) (UniProt P0C264); experiment: Inhibition of SgK110 (unknown origin) assessed as remaining activity at 1 uM by Kinome scan method relative to control
Chain of Uncharacterized serine/threonine-protein kinase SBK3 (Homo sapiens) (P0C264 whole entry): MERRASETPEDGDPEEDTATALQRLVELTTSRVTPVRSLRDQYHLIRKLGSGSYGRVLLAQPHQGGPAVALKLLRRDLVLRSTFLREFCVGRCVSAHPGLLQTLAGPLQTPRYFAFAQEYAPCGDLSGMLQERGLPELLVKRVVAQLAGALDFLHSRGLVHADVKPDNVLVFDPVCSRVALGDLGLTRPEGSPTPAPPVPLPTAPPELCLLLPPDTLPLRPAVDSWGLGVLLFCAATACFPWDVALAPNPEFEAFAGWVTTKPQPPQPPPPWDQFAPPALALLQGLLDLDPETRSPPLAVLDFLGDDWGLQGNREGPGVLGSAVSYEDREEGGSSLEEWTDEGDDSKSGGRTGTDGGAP

[7] = target: Tyrosine-protein kinase FRK (Homo sapiens) (UniProt P42685); experiment: Inhibition of FRK (unknown origin) assessed as remaining activity at 1 uM by Kinome scan method relative to control
[8] = target: Phosphatidylinositol 4-phosphate 5-kinase type-1 gamma (Homo sapiens, UniProt O60331); experiment: Inhibition of PIP5K1C (unknown origin) assessed as remaining activity at 1 uM by Kinome scan method relative to control
Chain of Phosphatidylinositol 4-phosphate 5-kinase type-1 gamma (O60331 whole entry): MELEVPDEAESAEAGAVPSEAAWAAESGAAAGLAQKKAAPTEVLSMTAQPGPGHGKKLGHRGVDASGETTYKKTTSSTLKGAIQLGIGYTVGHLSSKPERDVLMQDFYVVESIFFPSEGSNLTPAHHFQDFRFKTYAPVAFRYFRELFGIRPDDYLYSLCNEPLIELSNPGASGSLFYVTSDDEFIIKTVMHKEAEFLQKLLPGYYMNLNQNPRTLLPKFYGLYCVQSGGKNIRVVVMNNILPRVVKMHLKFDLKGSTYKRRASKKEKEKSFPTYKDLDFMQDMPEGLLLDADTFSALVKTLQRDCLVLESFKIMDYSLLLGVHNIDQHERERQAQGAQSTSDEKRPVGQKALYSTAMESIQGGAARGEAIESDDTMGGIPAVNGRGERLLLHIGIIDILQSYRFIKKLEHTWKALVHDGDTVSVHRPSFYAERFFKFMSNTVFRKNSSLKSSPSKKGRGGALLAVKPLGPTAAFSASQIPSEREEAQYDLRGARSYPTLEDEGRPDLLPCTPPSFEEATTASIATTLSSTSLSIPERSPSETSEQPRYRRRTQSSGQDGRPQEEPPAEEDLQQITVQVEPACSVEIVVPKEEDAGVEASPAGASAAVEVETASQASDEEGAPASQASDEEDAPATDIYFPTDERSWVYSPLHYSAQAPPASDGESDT

[9] = target: Dual specificity tyrosine-phosphorylation-regulated kinase 1B (Homo sapiens) (UniProt Q9Y463); experiment: Inhibition of DYRK1B (unknown origin) assessed as remaining activity at 1 uM by Kinome scan method relative to control
Chain of Dual specificity tyrosine-phosphorylation-regulated kinase 1B (Homo sapiens) (Q9Y463 whole entry, looked up): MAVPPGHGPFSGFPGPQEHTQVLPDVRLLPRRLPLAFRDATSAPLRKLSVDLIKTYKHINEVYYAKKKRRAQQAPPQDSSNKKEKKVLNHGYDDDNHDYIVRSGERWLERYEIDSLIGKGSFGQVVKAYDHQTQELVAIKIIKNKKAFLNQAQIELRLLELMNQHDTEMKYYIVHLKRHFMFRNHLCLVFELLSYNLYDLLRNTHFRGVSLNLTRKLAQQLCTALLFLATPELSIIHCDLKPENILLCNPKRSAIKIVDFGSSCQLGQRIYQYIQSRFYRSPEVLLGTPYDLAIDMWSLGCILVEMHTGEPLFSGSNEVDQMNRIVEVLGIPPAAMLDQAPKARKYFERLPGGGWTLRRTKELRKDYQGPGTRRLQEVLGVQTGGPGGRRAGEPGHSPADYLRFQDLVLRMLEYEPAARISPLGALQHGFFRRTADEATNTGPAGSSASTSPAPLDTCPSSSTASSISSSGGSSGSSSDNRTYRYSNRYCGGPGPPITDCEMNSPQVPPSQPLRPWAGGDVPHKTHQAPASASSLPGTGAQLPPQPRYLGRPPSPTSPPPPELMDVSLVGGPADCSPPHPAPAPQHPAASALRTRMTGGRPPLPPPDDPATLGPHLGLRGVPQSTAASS

[10] = target: Phosphatidylinositol 3-kinase catalytic subunit type 3 (Homo sapiens) (UniProt Q8NEB9); experiment: Inhibition of VPS34 (unknown origin) assessed as remaining activity at 1 uM by Kinome scan method relative to control
[11] = target: Cyclin-dependent kinase 5 (Homo sapiens) (UniProt Q00535); experiment: Inhibition of CDK5 (unknown origin) assessed as remaining activity at 1 uM by Kinome scan method relative to control
In short: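 Active-site-dependent competition-binding profiling (KINOMEscan) at 1 μM against a 468-kinase panel; compound supplied from a 10 mM DMSO stock. Read-out is ctrl% = (test signal − positive control signal)/(negative control signal − positive control signal) × 100. DMSO is the negative control (100%) and a control compound the positive control (0%). Lower ctrl% means tighter binding.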

[12] = target: Interleukin-1 receptor-associated kinase 3 (Homo sapiens) (UniProt Q9Y616); experiment: Inhibition of IRAK3 (unknown origin) assessed as remaining activity at 1 uM by Kinome scan method relative to control
Chain of Interleukin-1 receptor-associated kinase 3 (Homo sapiens) (Q9Y616 whole entry): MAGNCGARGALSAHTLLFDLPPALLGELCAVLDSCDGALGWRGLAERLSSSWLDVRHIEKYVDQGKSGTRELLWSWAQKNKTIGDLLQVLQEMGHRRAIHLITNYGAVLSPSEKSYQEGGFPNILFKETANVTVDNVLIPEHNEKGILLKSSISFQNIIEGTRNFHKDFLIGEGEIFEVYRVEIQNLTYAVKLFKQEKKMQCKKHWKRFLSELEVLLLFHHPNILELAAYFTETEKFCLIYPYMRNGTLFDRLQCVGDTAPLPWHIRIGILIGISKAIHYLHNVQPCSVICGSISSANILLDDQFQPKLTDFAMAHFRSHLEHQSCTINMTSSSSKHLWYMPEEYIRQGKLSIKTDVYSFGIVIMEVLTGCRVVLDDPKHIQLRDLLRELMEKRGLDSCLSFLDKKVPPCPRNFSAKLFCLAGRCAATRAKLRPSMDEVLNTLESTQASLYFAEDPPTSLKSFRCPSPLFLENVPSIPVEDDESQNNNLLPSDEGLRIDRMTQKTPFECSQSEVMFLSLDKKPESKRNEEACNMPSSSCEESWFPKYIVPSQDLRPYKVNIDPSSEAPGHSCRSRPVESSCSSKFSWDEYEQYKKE

[13] = target: Myosin light chain kinase 2, skeletal/cardiac muscle (Homo sapiens) (UniProt Q9H1R3); experiment: Inhibition of MYLK2 (unknown origin) assessed as remaining activity at 1 uM by Kinome scan method relative to control
Chain of Myosin light chain kinase 2, skeletal/cardiac muscle (Homo sapiens) (Q9H1R3 whole entry): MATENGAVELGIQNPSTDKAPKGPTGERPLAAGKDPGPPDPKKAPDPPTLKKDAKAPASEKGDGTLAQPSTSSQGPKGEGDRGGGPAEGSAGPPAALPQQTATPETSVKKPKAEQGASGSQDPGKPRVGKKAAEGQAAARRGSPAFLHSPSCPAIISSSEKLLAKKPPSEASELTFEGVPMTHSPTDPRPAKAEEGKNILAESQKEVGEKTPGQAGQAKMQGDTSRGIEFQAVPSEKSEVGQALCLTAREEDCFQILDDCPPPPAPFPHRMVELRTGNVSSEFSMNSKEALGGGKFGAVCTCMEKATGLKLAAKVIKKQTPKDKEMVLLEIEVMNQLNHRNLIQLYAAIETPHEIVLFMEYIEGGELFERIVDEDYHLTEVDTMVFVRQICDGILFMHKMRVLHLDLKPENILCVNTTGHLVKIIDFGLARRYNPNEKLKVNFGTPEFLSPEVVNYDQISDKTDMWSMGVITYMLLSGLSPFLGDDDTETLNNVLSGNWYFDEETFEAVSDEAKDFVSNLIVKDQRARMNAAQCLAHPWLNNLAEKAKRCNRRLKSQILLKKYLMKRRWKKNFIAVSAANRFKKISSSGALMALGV

[14] = target: Serine/threonine-protein kinase TAO3 (Homo sapiens, UniProt Q9H2K8); experiment: Inhibition of TAOK3 (unknown origin) in presence of ATP by enzymatic assay
[15] = Apparent volume of distribution in male Sprague-Dawley rat at 5 mg/kg, iv measured for 24 hrs by LC-MS/MS analysis; format: ADME, organism-based; details: in vivo, read-out: Vz
In short: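 Sprague-Dawley rats, single intravenous or oral dose. Parameters (half-life, AUC, bioavailability) reported in a supplementary table.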

[16] = target: Beta-adrenergic receptor kinase 1 (Homo sapiens) (UniProt P25098); experiment: Inhibition of GRK2 (unknown origin) assessed as remaining activity at 1 uM by Kinome scan method relative to control
[17] = target: Serine/threonine-protein kinase 10 (Homo sapiens) (UniProt O94804); experiment: Inhibition of LOK (unknown origin) assessed as remaining activity at 1 uM by Kinome scan method relative to control
[18] = target: Microtubule-associated serine/threonine-protein kinase 1 (Homo sapiens) (UniProt Q9Y2H9); experiment: Inhibition of MAST1 (unknown origin) assessed as remaining activity at 1 uM by Kinome scan method relative to control
[19] = Toxicity in DSS-induced mouse assessed as body weight loss at 1 mg/kg, ip administrated daily for over 1 to 21 days; format: organism-based; details: in vivo, time 1-21 day
In short: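 Colitis was induced with oral DSS on days 1–7, with vehicle or 1 mg/kg i.p. daily, n = 12 per group. Body weight was recorded over days 1–21 as a percentage of day 1; means ± SD, Student's t test per time point.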

[20] = system: HepG2; experiment: Inhibition of Flag-tagged MST1 D109A mutant (unknown origin) in human HepG2 cells assessed as MOB1 phosphorylation level at 0.3 to 10 uM by immunoblot analysis; format: cell-based; details: dose 0.3-10 µM
[21] = system: Phosphatidylinositol 4,5-bisphosphate 3-kinase catalytic subunit alpha isoform (Homo sapiens), P42336 [Q546K]; experiment: Inhibition of PIK3CA Q546K mutant (unknown origin) assessed as remaining activity at 1 uM by Kinome scan method relative to control
[22] = target: Serine/threonine-protein kinase 26 (Homo sapiens, UniProt Q9P289); experiment: Inhibition of MST4 (unknown origin) assessed as remaining activity at 1 uM by Kinome scan method relative to control
[23] = target: Serine/threonine-protein kinase PLK2 (Homo sapiens) (UniProt Q9NYY3); experiment: Inhibition of PLK2 (unknown origin) assessed as remaining activity at 1 uM by Kinome scan method relative to control
Chain of Serine/threonine-protein kinase PLK2 (Homo sapiens) (Q9NYY3 whole entry, looked up): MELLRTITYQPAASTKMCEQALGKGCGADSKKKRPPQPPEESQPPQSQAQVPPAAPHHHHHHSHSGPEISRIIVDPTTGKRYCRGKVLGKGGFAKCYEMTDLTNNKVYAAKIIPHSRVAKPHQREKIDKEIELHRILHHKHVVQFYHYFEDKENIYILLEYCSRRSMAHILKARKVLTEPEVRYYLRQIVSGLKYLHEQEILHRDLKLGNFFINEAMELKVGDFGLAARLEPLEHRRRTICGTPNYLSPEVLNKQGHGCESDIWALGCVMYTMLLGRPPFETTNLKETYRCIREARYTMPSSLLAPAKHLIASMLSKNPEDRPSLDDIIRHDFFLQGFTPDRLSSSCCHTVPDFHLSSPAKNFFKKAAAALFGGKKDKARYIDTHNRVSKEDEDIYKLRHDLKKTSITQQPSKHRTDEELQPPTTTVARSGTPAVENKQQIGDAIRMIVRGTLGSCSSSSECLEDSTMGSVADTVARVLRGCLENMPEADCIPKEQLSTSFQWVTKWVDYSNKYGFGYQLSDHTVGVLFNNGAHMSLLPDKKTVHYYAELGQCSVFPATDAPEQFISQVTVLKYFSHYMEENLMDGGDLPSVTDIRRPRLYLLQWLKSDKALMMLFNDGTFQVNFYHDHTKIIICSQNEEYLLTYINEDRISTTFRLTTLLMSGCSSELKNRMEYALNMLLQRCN

[24] = Acute toxicity in wild-type mouse assessed as increase in Ki67-positive cells at 1 mg/kg,ip administrated twice daily for 1 to 7 days by Ki67 staining; format: organism-based, Liver; details: in vivo, time 1-7 day
In short: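 Wild-type mice were dosed once a day before two-thirds partial hepatectomy, then given vehicle or 1 mg/kg i.p. twice per day. Ki67-positive cells were counted in liver sections over postoperative days 1 to 7, n = 5; means ± SD, Student's t test.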

[25] = target: Ribosomal protein S6 kinase alpha-4 (Homo sapiens) (UniProt O75676); experiment: Inhibition of C-terminal kinase domain RPS6KA4 (unknown origin) assessed as remaining activity at 1 uM by Kinome scan method relative to control; in short: as §1
Chain of Ribosomal protein S6 kinase alpha-4 (Homo sapiens) (O75676 whole entry, looked up, the tested form may be a part): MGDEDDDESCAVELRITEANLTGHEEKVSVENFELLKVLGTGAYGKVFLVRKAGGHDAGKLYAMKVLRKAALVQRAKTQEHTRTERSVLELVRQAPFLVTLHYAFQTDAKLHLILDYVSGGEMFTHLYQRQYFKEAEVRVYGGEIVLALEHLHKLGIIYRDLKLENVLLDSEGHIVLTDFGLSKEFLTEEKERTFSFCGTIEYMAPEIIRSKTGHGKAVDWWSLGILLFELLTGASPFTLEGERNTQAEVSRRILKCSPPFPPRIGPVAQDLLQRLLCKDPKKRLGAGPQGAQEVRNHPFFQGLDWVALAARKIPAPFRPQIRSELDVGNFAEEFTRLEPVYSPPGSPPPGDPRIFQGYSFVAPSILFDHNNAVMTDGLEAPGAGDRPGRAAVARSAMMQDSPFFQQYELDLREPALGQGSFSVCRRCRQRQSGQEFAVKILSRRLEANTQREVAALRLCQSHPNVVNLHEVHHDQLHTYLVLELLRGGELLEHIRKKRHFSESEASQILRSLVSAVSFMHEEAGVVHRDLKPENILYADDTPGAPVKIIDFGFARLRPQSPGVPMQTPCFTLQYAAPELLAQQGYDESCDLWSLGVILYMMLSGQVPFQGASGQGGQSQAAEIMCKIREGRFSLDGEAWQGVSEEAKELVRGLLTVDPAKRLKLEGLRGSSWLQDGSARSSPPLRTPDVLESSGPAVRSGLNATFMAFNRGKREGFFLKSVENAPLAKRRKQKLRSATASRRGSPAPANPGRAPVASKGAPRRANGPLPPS

[26] = target: Receptor-interacting serine/threonine-protein kinase 1 (Homo sapiens) (UniProt Q13546); experiment: Inhibition of RIPK1 (unknown origin) assessed as remaining activity at 1 uM by Kinome scan method relative to control
Chain of Receptor-interacting serine/threonine-protein kinase 1 (Homo sapiens) (Q13546 whole entry): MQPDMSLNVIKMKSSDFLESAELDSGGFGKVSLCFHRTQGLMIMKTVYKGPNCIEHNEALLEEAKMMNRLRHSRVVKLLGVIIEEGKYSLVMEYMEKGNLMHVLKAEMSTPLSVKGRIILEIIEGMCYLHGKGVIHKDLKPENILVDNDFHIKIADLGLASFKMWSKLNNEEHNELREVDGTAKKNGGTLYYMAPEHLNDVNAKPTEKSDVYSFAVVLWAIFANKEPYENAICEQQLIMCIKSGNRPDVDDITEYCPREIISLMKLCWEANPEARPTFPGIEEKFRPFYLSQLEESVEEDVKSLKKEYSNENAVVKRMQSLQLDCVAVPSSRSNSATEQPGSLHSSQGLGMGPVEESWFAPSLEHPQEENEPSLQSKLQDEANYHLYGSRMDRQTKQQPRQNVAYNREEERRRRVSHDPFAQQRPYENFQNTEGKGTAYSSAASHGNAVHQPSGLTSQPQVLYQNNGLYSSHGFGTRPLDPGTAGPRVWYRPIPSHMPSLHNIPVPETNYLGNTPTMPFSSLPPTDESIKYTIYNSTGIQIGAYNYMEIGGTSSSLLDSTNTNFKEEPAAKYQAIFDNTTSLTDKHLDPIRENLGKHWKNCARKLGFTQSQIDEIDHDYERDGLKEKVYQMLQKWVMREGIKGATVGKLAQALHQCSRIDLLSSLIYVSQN

[27] = target: Tyrosine-protein kinase ABL1 (Homo sapiens, UniProt P00519, M351T); experiment: Binding affinity to phosphorylated ABL1 M351T mutant (unknown origin) assessed as dissociation constant

Structure (SMILES): CN1C(=O)c2sccc2N(C)c2nc(Nc3ccc(S(N)(=O)=O)cc3)ncc21
- Activity [1]: 100%
- Activity [2]: 100%
- Activity [3]: 42%
- Activity [4]: 21%
- Activity [5]: 28%
- Activity [6]: 100%
- Activity [7]: 100%
- Activity [8]: 10%
- Activity [9]: 85%
- Activity [10]: 79%
- Activity [11]: 94%
- Activity [12]: 100%
- Activity [13]: 92%
- IC50 [14]: 254 nM
- Vd [15]: 7.1 L/kg
- Activity [16]: 100%
- Activity [17]: 100%
- Activity [18]: 80%
- Activity [19]: Toxic
- inhibition [20]: Active
- Activity [21]: 50%
- Activity [22]: 0.6%
- Activity [23]: 42%
- Activity [24]: Non-Toxic
- Activity [25]: 69%
- Activity [26]: 100%
- Kd [27]: 42 nM

— ChEMBL document CHEMBL5705905, “Pharmacological targeting of kinases MST1 and MST2 augments tissue repair and regeneration” (Sci Transl Med, 2016)
